# Reference: PMC6338520 (Cell chemical biology, 2018)
# Assays:
# PC3 cell lysate = assay: QStE hydrolysis in PC3 cell lysate with inhibitors; assay type: biochemical, human; details: lysate 20 μg, inhibitor 10 μM, 30 min on ice, QStE 5 μM; three replicates
# mouse liver lysates = assay: Substrate hydrolysis in mouse liver homogenate with or without Palmostatin B; assay type: biochemical; details: lysate 20 μg; for substrate processing by mouse liver lysates: substrate 5 μM
# Outline: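 Liver from 14-week-old virgin female C57BL/6 mice, washed twice in cold PBS, minced, sonicated in cold PBS, clarified, protein quantified by BCA. Homogenate (20 μg) preincubated with DMSO or Palmostatin B (10 μM) for 30 min on ice, then fluorogenic thioester substrate or colorimetric esterase substrate 4-NPO added (5 μM). Hydrolysis plotted.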
# T. gondii lysates = assay: In situ depalmitoylase activity in T. gondii lysates; assay type: biochemical, Toxoplasma gondii; details: ASC20KRNT 2.5 μM, Ku80 T. gondii lysate 5 μg, inhibitor 10 μM
# phospholipase A2 (PLA2) = phospholipase A2 (PLA2) (Sus scrofa, UniProt P00592); assay: QStE hydrolysis by recombinant PLA2; assay type: biochemical; details: QStE 10 μM, PLA2 500 nM
# [1] = Solubility of the quenched substrates in buffer; assay type: physicochemical; details: method not described
# [2] = molecular target: T1, monoacylglycerol lipase (MGLL) (Homo sapiens, UniProt Q99685); assay: QStE hydrolysis by recombinant MGLL; assay type: biochemical; details: QStE 10 μM, MGLL 500 nM
# T1 sequence (Q99685 1-303): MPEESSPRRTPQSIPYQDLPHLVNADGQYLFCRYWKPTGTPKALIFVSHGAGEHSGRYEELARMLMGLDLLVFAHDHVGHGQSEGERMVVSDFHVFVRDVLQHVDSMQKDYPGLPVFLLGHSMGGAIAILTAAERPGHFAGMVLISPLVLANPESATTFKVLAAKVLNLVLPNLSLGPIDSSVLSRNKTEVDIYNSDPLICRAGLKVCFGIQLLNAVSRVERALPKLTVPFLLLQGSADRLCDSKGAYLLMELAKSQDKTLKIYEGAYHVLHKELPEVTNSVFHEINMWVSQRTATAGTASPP
# TgPPT1 = TgPPT1 (Toxoplasma gondii, UniProt S4UG63); assay: Steady-state kinetics of fluorogenic substrate hydrolysis by recombinant TgPPT1; assay type: biochemical; details: QStE 10 μM, TgPPT1 100 nM
# HsAPT1 = HsAPT1 (Homo sapiens, UniProt O75608); assay: Steady-state kinetics of fluorogenic substrate hydrolysis by recombinant HsAPT1; assay type: biochemical; details: QStE 10 μM, HsAPT1 50 nM
# [3] = system: HsAPT1, HsAPT2 and TgPPT1; assay: Steady-state kinetics, statement made for all three depalmitoylases together; assay type: biochemical; details: all three enzymes
# phospholipase A2 (PLA2), sequence (P00592 23-146): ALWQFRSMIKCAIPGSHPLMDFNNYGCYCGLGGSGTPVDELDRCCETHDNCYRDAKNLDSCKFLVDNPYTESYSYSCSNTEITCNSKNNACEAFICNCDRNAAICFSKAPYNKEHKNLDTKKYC
# HsAPT1, sequence (O75608 whole entry): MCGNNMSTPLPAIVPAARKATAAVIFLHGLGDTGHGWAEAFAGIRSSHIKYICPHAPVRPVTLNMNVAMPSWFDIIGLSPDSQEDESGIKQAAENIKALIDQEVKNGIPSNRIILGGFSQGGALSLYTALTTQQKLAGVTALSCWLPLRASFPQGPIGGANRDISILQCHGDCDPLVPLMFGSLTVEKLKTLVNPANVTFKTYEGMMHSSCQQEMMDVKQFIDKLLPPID
smiles,measurement,setting,value
"O=S(=O)(F)Cc1ccccc1 [PMSF, phenylmethylsulfonyl fluoride]",effect of inhibitor on QStE processing in PC3 cell lysate,PC3 cell lysate,did not reduce
"CCCCCCCCCCCCCCCCS(=O)(=O)F [HDSF, hexadecylsulfonyl fluoride]",effect of inhibitor on QStE processing in PC3 cell lysate,PC3 cell lysate,only minor reductions
COc1ccc(N2CCN(C(=O)c3cc4c(s3)-c3ccccc3S(=O)(=O)C4)CC2)cc1 [ML349],effect of inhibitor on QStE processing in PC3 cell lysate,PC3 cell lysate,only minor reductions
"CCCCCCCCCC[C@@H]1C(=O)O[C@H]1CCc1ccc(OC)c(OC)c1 [PalmB, Palmostatin B]",effect of inhibitor on 4-NPO processing in mouse liver lysates,"mouse liver lysates; inhibitor 10 μM, 30 min on ice, 4-NPO 5 μM",only slightly reduced
same,effect of inhibitor on QStE processing in mouse liver lysates,"mouse liver lysates; inhibitor 10 μM, 30 min on ice, QStE 5 μM",completely blocked
same,effect of inhibitor on QStE processing in PC3 cell lysate,PC3 cell lysate,completely block
same,effect of inhibitor on activity in T. gondii lysate,T. gondii lysates,completely abolished
"CCCCCCCC(=O)Oc1ccc([N+](=O)[O-])cc1 [4-NPO, 4-nitrophenyl octanoate]",substrate processing by mouse liver lysates,mouse liver lysates,more effectively processed
"CN(C)c1ccc(/N=N/c2ccc(C(=O)NCCCn3cc(CCCCCCCCCCCCCCCC(=O)SC[C@H](NC(=O)c4cc5ccc(O)cc5oc4=O)C(=O)N4CCOCC4)nn3)cc2)cc1 [QStE, (R)-S-(2-(7-hydroxy-2-oxo-2H-chromene-3-carboxamido)-3-morpholino-3-oxopropyl) (E)-16-(1-(3-(4-((4-(dimethylamino)phenyl)diazenyl)benzamido)propyl)-1H-1,2,3-triazol-4-yl)hexadecanethioate]",QStE hydrolysis by PLA2,phospholipase A2 (PLA2),not hydrolyzed
same,soluble in aqueous buffer at concentrations up to,[1]; aqueous buffer,up to 100 μM
same,soluble in detergent supplemented buffer at concentrations up to,"[1]; buffer with CHAPS, 10 mM",up to 500 μM
same,QStE hydrolysis by MGLL,[2],not hydrolyzed
same,"QStE hydrolysis by TgPPT1, specificity panel",TgPPT1,readily hydrolyzed
same,substrate processing by mouse liver lysates,mouse liver lysates,robust processing
same,"QStE hydrolysis by APT1, specificity panel",HsAPT1,readily hydrolyzed
same,"catalytic efficiency for QStE compared to QSE, times greater",[3],10-30 times
O=C(CN1CCN(C(=O)c2ccco2)CC1)Nc1cc(C(F)(F)F)ccc1Cl [ML348],effect of inhibitor on QStE processing in PC3 cell lysate,PC3 cell lysate,only minor reductions
